Screens as filed in PubChem.
HCV NS3 hel inh: inhibitors of Hepatitis C virus NS3 helicase. AID 1800. NS3 helicase DNA unwinding, Cy5 molecular beacon fluorescence. inhibition, % at 10.9 µM. 290,000 compounds, 0.56% hits;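 active means inhibition above the mean of all tested compounds plus 3 SD, set per campaign, cut at about 35% in these data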
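Measured by: Cy5 fluorescence, 0 and 60 min reads / Assay system: NS3 helicase fragment of HCV / Control set: low DMSO, high thioflavine S at 110 µM / Times: 1 h reaction at 25 °C, ATP-initiated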
GPR7 antag: human neuropeptides B/W receptor 1 antagonism; AID 1861; inhibition, % at 4.4 µM; GPR7-expressing cells, fluorescence antagonist assay; 290,000 compounds, 1.1% hits; in the data active means inhibition above about 16%, passing the limit was not always enough;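 further: cells stimulated with the agonist NPW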
Target sequence (P48145 whole entry, looked up): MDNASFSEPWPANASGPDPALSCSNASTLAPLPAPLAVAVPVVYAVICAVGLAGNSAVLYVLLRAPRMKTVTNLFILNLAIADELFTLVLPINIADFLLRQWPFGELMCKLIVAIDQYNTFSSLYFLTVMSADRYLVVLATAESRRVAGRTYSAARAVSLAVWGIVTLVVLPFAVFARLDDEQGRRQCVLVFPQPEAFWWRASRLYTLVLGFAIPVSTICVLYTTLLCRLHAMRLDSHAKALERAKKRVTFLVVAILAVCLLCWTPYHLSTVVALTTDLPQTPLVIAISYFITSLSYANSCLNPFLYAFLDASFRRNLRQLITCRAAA
ZTA counter: ZTA (EBV) inhibition in EBNA-1 counter-screen; AID 2234; 320,000 compounds, 0.15% hits; inhibition, % at 11 µM; ZTA-DNA binding, fluorescence polarization; P03206; in the data active means inhibition above about 33%
Target sequence (P03206 whole entry, looked up): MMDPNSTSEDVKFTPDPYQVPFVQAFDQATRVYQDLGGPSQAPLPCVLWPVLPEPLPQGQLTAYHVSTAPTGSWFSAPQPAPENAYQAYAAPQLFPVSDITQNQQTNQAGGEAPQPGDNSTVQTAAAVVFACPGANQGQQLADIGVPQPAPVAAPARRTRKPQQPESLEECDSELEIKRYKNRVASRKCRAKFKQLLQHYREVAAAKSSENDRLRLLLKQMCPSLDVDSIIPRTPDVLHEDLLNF
EBNA-1 inh: blocks EBNA-1 binding to DNA; EBNA-1 DNA binding, fluorescence polarization; inhibition, % at 14.8 µM; 300,000 compounds, 0.34% hits; AID 1950; in the data active means inhibition above about 28%
DNA FID counter-1: counter-screen for HCV NS3 helicase inhibitors: DNA intercalator displacement. DNA fluorescent intercalator displacement, fluorescence. 290,000 compounds, 0.17% hits. inhibition, % at 7.9 µM. AID 1845;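 further: higher means more ethidium bromide displaced from hairpin DNA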
NS3 helicase cf: confirmation of Hepatitis C virus NS3 helicase inhibitors | shares compounds with HCV NS3 hel inh | NS3 helicase DNA unwinding, Cy5 molecular beacon fluorescence | inhibition, % at 10.9 µM | 1,600 compounds, 31% hits;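 active means inhibition above the mean of all tested compounds plus 3 SD, cutoff set per campaign, cut at about 36% in these data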
DNA FID counter-2: intercalator displacement, NS3 helicase counter-screen. inhibition, % at 7.9 µM. shares compounds with HCV NS3 hel inh. 1,600 compounds, 4% hits. DNA fluorescent intercalator displacement, fluorescence;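 further: higher means more displacement of ethidium bromide from the DNA hairpin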
FID counter DR: counter-screen for HCV NS3 helicase inhibitors: DNA intercalator displacement dose response. shares compounds with HCV NS3 hel inh. fluorescent intercalator displacement from DNA, fluorescence. IC50, µM. 120 tested, under 10 active; call rule not given here
Each line names hits and unclear results; the compound was inactive in the other large screens (follow-up assays come after a bar, where shown). In the library only some 2% were active in any assay of this set; here they are far more common. Unless noted, no stated cut-off is given here; in the data, active means inhibition above about 37%; inactive means the rest.

COCCCn1c(=O)/c(=C\c2ccccc2OC(C)C)s/c1=C(/C#N)C(=O)Nc1ccc(C(=O)O)cc1	HCV NS3 hel inh 50 | NS3 helicase cf 58 | DNA FID counter-2 inactive
COc1ccc(Cc2nc3ccc(C(=O)NCC(C)(C)OC)cc3o2)cc1	none
COc1ccc(CNC(=O)C2CCN(S(=O)(=O)c3c(C)noc3/C=C/N(C)C)CC2)cc1	none
O=C1c2ccccc2NC2(CCCCC2)N1N=C1CCCCC1	HCV NS3 hel inh 49 | NS3 helicase cf inactive | DNA FID counter-2 inactive
COc1ccc(NC(=S)NC(NC(=O)c2cccc(Cl)c2)C(Cl)(Cl)Cl)c([N+](=O)[O-])c1 (stereo unspecified)	none
CC1(C)CSC(=NCCc2ccccc2)N1	none
Nc1c(C(=O)Nc2ccc(F)cc2)sc2nc(-c3ccco3)ccc12	HCV NS3 hel inh 41 | NS3 helicase cf inactive | DNA FID counter-2 inactive
CCN(CC)c1ccc(N=Cc2ccccc2[N+](=O)[O-])cc1	HCV NS3 hel inh 41, ZTA counter active, EBNA-1 inh 177 | NS3 helicase cf inactive | DNA FID counter-2 inactive
COc1ccc(NC(=O)C(CC(=O)O)Cc2ccccc2)cc1 (stereo unspecified)	none
O=C(Nc1nnc(-c2ccc3c(c2)CCCC3)o1)c1ccc(Cl)cc1Cl	HCV NS3 hel inh 72 | NS3 helicase cf 72 | DNA FID counter-2 inactive
CC(C)C(C(=O)O)N1C(=O)/C(=C/C=C/c2ccco2)SC1=S (stereo unspecified)	HCV NS3 hel inh 44.5, ZTA counter 99.3, EBNA-1 inh 41.5 | NS3 helicase cf 77.9 | DNA FID counter-2 inactive
COc1ccc(CNC(=O)N2CCN(c3ccccc3OC)CC2)cc1	none
CCc1nc2c(sc3nc4c(cc32)COC(C)(C)C4)c(=O)n1Cc1ccco1	HCV NS3 hel inh 40 | NS3 helicase cf inactive | DNA FID counter-2 inactive
O=C(Nc1nc(-c2ccco2)c(-c2ccco2)s1)C1CC(=O)N(c2ccc3c(c2)OCCO3)C1 (stereo unspecified)	HCV NS3 hel inh 39.8 | NS3 helicase cf 72.2 | DNA FID counter-2 inactive | FID counter DR inactive
CCC1C/C(=C/c2ccco2)C(=O)/C(=C/c2ccco2)C1 (stereo unspecified)	HCV NS3 hel inh 46 | NS3 helicase cf 77 | DNA FID counter-2 inactive
CCCOc1ccc(Cl)cc1/C=C1/C(=O)ON=C1C	none
COc1ccc(-c2cc(C(=O)Nc3cc(Br)ccc3O)no2)cc1	none
Cc1ccc(NC(=O)CC2SC(=O)NC2=O)cc1 (stereo unspecified)	HCV NS3 hel inh 47 | NS3 helicase cf inactive | DNA FID counter-2 inactive
O=C(NCC1CCCO1)c1cc(S(=O)(=O)N2CCCC2)c(Cl)cc1Cl (stereo unspecified)	HCV NS3 hel inh 83.0 | NS3 helicase cf inactive | DNA FID counter-2 inactive
Cc1cc(NC(=O)CC(C)C)c(=O)n(Cc2cccc(F)c2)c1	HCV NS3 hel inh 38.9 | NS3 helicase cf inactive | DNA FID counter-2 inactive
COc1ccc(C(=O)NC(CCSC)C(=O)NC2CC2)cc1 (stereo unspecified)	none (no result: HCV NS3 hel inh, GPR7 antag, EBNA-1 inh, DNA FID counter-1)
O=C(O)c1ccc2nc(-c3ccco3)c(-c3ccco3)nc2c1	HCV NS3 hel inh 45 (no result: ZTA counter, EBNA-1 inh) | NS3 helicase cf 67 | DNA FID counter-2 inactive
COc1ccccc1CNC(=O)COC(=O)c1ccccn1	none (no result: HCV NS3 hel inh, GPR7 antag, DNA FID counter-1)
Cc1nn(-c2ccc(N3CCOCC3)nn2)c(C)c1CCC(=O)N1CCN(C)CC1	none
O=C(O)/C(CC(=O)c1ccc(Cl)cc1)=N/Nc1ccc([N+](=O)[O-])cc1[N+](=O)[O-]	HCV NS3 hel inh 38 | NS3 helicase cf 52 | DNA FID counter-2 56
O=C(CNC(=O)c1cccs1)N/N=C/c1cccc(Cl)c1	none
COC(=O)c1ccc(Cn2nnc3c(=O)[nH]c(C4CCCN(S(=O)(=O)c5ccc(C)cc5)C4)nc32)cc1 (stereo unspecified)	none
CN=c1scc(-c2cccs2)n1/N=C/c1ccccc1O	none
CCOc1ccc(NC(=O)c2cc3cc4ccc(C)cc4nc3o2)cc1	HCV NS3 hel inh 47 | NS3 helicase cf inactive | DNA FID counter-2 inactive
NC(=O)Cn1c(=O)n(Cc2ccco2)c(=O)c2c3c(sc21)CCCCC3	HCV NS3 hel inh 38.7 | NS3 helicase cf inactive | DNA FID counter-2 inactive
Cc1sc2ncnc(N3CCC(C(=O)Nc4nnc(SCc5ccccc5F)s4)CC3)c2c1C	none (no result: HCV NS3 hel inh, GPR7 antag, DNA FID counter-1)
O=C(N/N=C/c1cc([N+](=O)[O-])ccc1O)C(O)(c1ccccc1)c1ccccc1	HCV NS3 hel inh 46 | NS3 helicase cf inactive | DNA FID counter-2 inactive
O=C(NN1C(=O)/C(=C/C=C/c2ccco2)SC1=S)c1ccncc1	HCV NS3 hel inh 40.0, ZTA counter 74.2, EBNA-1 inh 50.8 | NS3 helicase cf 77.9 | DNA FID counter-2 inactive
O=C(Nc1ccccc1N1CCOCC1)c1cccnc1Cl	HCV NS3 hel inh 53.3, DNA FID counter-1 46.8 | NS3 helicase cf inactive | DNA FID counter-2 inactive
CN(C)C(CNc1ncnc2sccc12)c1cccs1 (stereo unspecified)	HCV NS3 hel inh 74 | NS3 helicase cf inactive | DNA FID counter-2 inactive
Cc1ccc(C(=O)OCC(=O)NC2CCCCC2)cc1S(=O)(=O)N1CCCCC1	none (no result: HCV NS3 hel inh, GPR7 antag, EBNA-1 inh, DNA FID counter-1)
COc1ccc(NC(=O)NCCN2CCN(c3cc(OC)ccc3OC)CC2)cc1	none
O=C(O)c1cc(N/N=C/c2ccc(OCc3ccccc3)cc2)ccc1Cl	HCV NS3 hel inh 42 | NS3 helicase cf 67 | DNA FID counter-2 inactive
O=C(OCC(=O)N1CCN(C(=O)c2ccco2)CC1)c1ccc(Cl)cc1	none (no result: HCV NS3 hel inh, GPR7 antag, EBNA-1 inh, DNA FID counter-1)
CCOC(=O)n1c(=O)n(C)c2ccc(Br)cc21	HCV NS3 hel inh 112 | NS3 helicase cf inactive | DNA FID counter-2 inactive
Cc1ccc(CC(=O)O/N=C(\N)Cc2ccc([N+](=O)[O-])cc2)cc1	HCV NS3 hel inh 38 | NS3 helicase cf inactive | DNA FID counter-2 inactive
COCCSc1ccccc1C(=O)Nc1cc(C)cc(C)c1	none
CC(C(=O)Nc1ccc(C(=O)O)c(O)c1)N1C(=O)/C(=C\c2ccco2)SC1=S (stereo unspecified)	none
O=C(NCC(c1ccco1)N1CCCC1)c1ccccc1Sc1ccc(C(F)(F)F)cc1[N+](=O)[O-] (stereo unspecified)	none (no result: HCV NS3 hel inh, GPR7 antag, DNA FID counter-1)
